Results taken from ChEMBL document CHEMBL1132488, “On the bioactive conformation of NAN-190 (1) and MP3022 (2), 5-HT(1A) receptor antagonists” (J Med Chem, 1999).

Tests used:
Rattus norvegicus [1] = species: Rattus norvegicus; assay: Effect on 8-OH-DAPT- induced behavioral syndrome(FT: forepaw treading) by the compound in reserpine pretreated rats at a dose of 8; FT mean score; assay type: functional
Outline: (§1)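 Reserpinized male Wistar rats (reserpine 1 mg/kg sc, 18 h before), groups of 6. Compound given ip in 1% Tween 80 60 min before 8-OH-DPAT 5 mg/kg sc. FBP/FT rated 0–3 at 3, 6, 9, 12 and 15 min after agonist, summed (max 15). Mean ± SEM; Newman–Keuls test; ED50 with range.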

Rattus norvegicus [2] = species: Rattus norvegicus; assay: Effect on 8-OH-DAPT- induced behavioral syndrome(FBP: flat body posture) by the compound in reserpine pretreated rats at a dose of 8; FBP mean score; assay type: functional; outline: as §1
Rattus norvegicus [3] = assay: Induction of LLR(lower lip retraction) by the compound in rats at a dose of 16 mg/kg; LLR score; assay type: functional
Outline: (§2)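 Male Wistar rats, groups of 6, given compound alone ip as 1% Tween 80 suspension. Lower incisor visibility scored 0/0.5/1 at 15, 30 and 45 min after dosing, summed (max 3 per rat). Mean ± SEM versus vehicle, Newman–Keuls test; ED50 with range.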

Rattus norvegicus [4] = species: Rattus norvegicus; assay: Effect on 8-OH-DAPT- induced behavioral syndrome(FT: forepaw treading) by the compound in reserpine pretreated rats at a dose of 16; assay type: functional; outline: as §1
Rattus norvegicus [5] = assay: Induction of LLR(lower lip retraction) by the compound in rats at a dose of 4 mg/kg; LLR score; assay type: functional; outline: as §2
Rattus norvegicus [6] = species: Rattus norvegicus; assay: Dose Inducing behavioral syndrome(FT: forepaw treading) by the compound in reserpine pretreated rats; assay type: functional
Outline: (§3)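 Male Wistar rats (260–300 g), groups of 6, given reserpine 1 mg/kg sc 18 h before test. Compounds given ip as 1% Tween 80 suspension. FBP and FT rated 0–3 in 45-s sessions every 3 min, starting 3 min after dosing. Score summed over 5 periods (max 15 per symptom). Mean ± SEM; Newman–Keuls test.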

Rattus norvegicus [7] = species: Rattus norvegicus; assay: Effect on 8-OH-DAPT- induced behavioral syndrome(FBP: flat body posture) by the compound in reserpine pretreated rats at a dose of 16; FBP mean score; assay type: functional; outline: as §1
Rattus norvegicus [8] = species: Rattus norvegicus; assay: Induction of behavioral syndrome(FT: forepaw treading) by the compound in reserpine pretreated rats at a dose of 16; FT mean score; assay type: functional
Outline: (§4)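 Male Wistar rats (260–300 g) were given reserpine 1 mg/kg sc in saline 18 h before testing. Test compound was then given alone ip as a 1% Tween 80 suspension (2 mL/kg). FBP and FT were each scored 0–3 and summed (maximum 15). n=6 per group; mean ± SEM; Newman–Keuls test.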

Rattus norvegicus [9] = species: Rattus norvegicus; assay: Induction of behavioral syndrome(FBP: flat body posture) by the compound in reserpine pretreated rats at a dose of 8; assay type: functional; outline: as §4
Rattus norvegicus [10] = assay: Induction of LLR(lower lip retraction) by the compound in rats at a dose of 8 mg/kg; LLR score; assay type: functional; outline: as §2
Rattus norvegicus [11] = species: Rattus norvegicus; assay: Effect on 8-OH-DAPT- induced behavioral syndrome(FT: forepaw treading) by the compound in reserpine pretreated rats at a dose of 4; FT mean score; assay type: functional; outline: as §1
Rattus norvegicus [12] = species: Rattus norvegicus; assay: Induction of behavioral syndrome(FBP: flat body posture) by the compound in reserpine pretreated rats at a dose of 16; FBP mean score; assay type: functional; outline: as §3
Rattus norvegicus [13] = species: Rattus norvegicus; assay: Induction of behavioral syndrome(FBP: flat body posture) by the compound in reserpine pretreated rats at a dose of 4; FBP mean score; assay type: functional; outline: as §4
Rattus norvegicus [14] = species: Rattus norvegicus; assay: Induction of behavioral syndrome(FT: forepaw treading) by the compound in reserpine pretreated rats at a dose of 8; FT mean score; assay type: functional; outline: as §4
Rattus norvegicus [15] = species: Rattus norvegicus; assay: Effective dose required to induce LLR(lower lip retraction); assay type: functional; outline: as §2
Rattus norvegicus [16] = species: Rattus norvegicus; assay: Dose Inducing behavioral syndrome(FBP: flat body posture) by the compound in reserpine pretreated rats; assay type: functional; outline: as §3
[17] = biological target: T1, 5-hydroxytryptamine receptor 1A (Rattus norvegicus, UniProt P19327); assay: Ability to displace [3H]8-OH-DPAT from 5-hydroxytryptamine 1A receptor
T1 sequence (P19327 whole entry): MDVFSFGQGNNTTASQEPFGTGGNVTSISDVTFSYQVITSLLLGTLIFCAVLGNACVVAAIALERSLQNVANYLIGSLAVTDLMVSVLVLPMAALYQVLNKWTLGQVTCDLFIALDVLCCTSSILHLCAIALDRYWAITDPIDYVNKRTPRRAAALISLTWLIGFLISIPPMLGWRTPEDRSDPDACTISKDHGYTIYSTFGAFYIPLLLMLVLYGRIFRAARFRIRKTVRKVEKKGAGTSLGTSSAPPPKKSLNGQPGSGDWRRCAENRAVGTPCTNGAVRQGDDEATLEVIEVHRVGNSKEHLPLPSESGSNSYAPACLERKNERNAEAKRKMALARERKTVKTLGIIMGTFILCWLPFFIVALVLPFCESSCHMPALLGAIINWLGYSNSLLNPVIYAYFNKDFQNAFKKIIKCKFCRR
Outline: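 Rat hippocampal membranes, [3H]8-OH-DPAT radioligand. Ki from at least three competition experiments, each with 10–14 drug concentrations run in triplicate. Ki calculated with the Cheng–Prusoff equation.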

Rattus norvegicus [18] = species: Rattus norvegicus; assay: Induction of behavioral syndrome(FT: forepaw treading) by the compound in reserpine pretreated rats at a dose of 4; FT mean score; assay type: functional; outline: as §4
Rattus norvegicus [19] = species: Rattus norvegicus; assay: Effect on 8-OH-DAPT- induced behavioral syndrome(FBP: flat body posture) by the compound in reserpine pretreated rats at a dose of 4; FBP mean score; assay type: functional; outline: as §1
Rattus norvegicus [20] = species: Rattus norvegicus; assay: Effect on 8-OH-DAPT- induced behavioral syndrome(FT: forepaw treading) by the compound in reserpine pretreated rats at a dose of 32; FT mean score; assay type: functional; outline: as §1
Rattus norvegicus [21] = assay: Induction of LLR(lower lip retraction) by the compound in rats at a dose of 32 mg/kg; assay type: functional; outline: as §2
Rattus norvegicus [22] = assay: Induction of LLR(lower lip retraction) by the compound in rats at a dose of 16 mg/kg; assay type: functional; outline: as §2
Rattus norvegicus [23] = assay: Induction of LLR(lower lip retraction) by the compound in rat at a dose of 8 mg/kg; LLR score; assay type: functional; outline: as §2
Rattus norvegicus [24] = species: Rattus norvegicus; assay: Effect on 8-OH-DAPT- induced behavioral syndrome(FBP: flat body posture) by the compound in reserpine pretreated rats at a dose of 32; FBP mean score; assay type: functional; outline: as §1
Rattus norvegicus [25] = species: Rattus norvegicus; assay: Induction of behavioral syndrome(FT: forepaw treading) by the compound in reserpine pretreated rats at a dose of 32; FT mean score; assay type: functional; outline: as §4
Rattus norvegicus [26] = assay: Effect on 8-OH-DPAT-Induced LLR(lower lip retraction) in rats at a dose of 8 mg/kg; assay type: functional
Outline: (§5)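 Male Wistar rats, groups of 6. Compound given ip in 1% Tween 80 45 min before 8-OH-DPAT 1 mg/kg sc. Lower incisor visibility scored 0/0.5/1 at 15, 30 and 45 min after agonist, summed (max 3). Mean ± SEM; Newman–Keuls test; ED50 with range.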

Rattus norvegicus [27] = species: Rattus norvegicus; assay: Induction of behavioral syndrome(FBP: flat body posture) by the compound in reserpine pretreated rats at a dose of 8; FBP mean score; assay type: functional; outline: as §4
Rattus norvegicus [28] = species: Rattus norvegicus; assay: Effect on 8-OH-DAPT- induced behavioral syndrome(FT: forepaw treading) by the compound in reserpine pretreated rats at a dose of 16; FT mean score; assay type: functional; outline: as §1
Rattus norvegicus [29] = species: Rattus norvegicus; assay: Effective dose of the required to inhibit symptoms produced by 8-OH-DPAT; assay type: functional; outline: as §1
Rattus norvegicus [30] = assay: Effect on 8-OH-DPAT-Induced LLR(lower lip retraction) in rats at a dose of 32 mg/kg; assay type: functional; outline: as §5
Rattus norvegicus [31] = assay: Effect on 8-OH-DPAT-Induced LLR(lower lip retraction) in rats at a dose of 16 mg/kg; assay type: functional; outline: as §5
Rattus norvegicus [32] = species: Rattus norvegicus; assay: Induction of behavioral syndrome(FBP: flat body posture) by the compound in reserpine pretreated rats at a dose of 32; FBP mean score; assay type: functional; outline: as §4

## COc1ccccc1N1CCN(C2CCCC(n3nnc4ccccc43)C2)CC1 (stereo unspecified)
Rattus norvegicus [1]
  FT mean score: 3.5
Rattus norvegicus [2]
  FBP mean score: 7
Rattus norvegicus [3]
  LLR score: 1.6
Rattus norvegicus [4]
  FT mean score: 0.8
Rattus norvegicus [5]
  LLR score: 0.9
Rattus norvegicus [6]
  ED50: 7 mg/kg
Rattus norvegicus [7]
  FBP mean score: 6.2
Rattus norvegicus [8]
  FT mean score: 0.1
Rattus norvegicus [9]
  FBP mean score: 0.5
Rattus norvegicus [10]
  LLR score: 1.3
Rattus norvegicus [11]
  FT mean score: 9.6
Rattus norvegicus [12]
  FBP mean score: 1
Rattus norvegicus [13]
  FBP mean score: 0.6
Rattus norvegicus [14]
  FT mean score: 0.3
Rattus norvegicus [15]
  ED50: 8 mg/kg
Rattus norvegicus [16]
  ED50: 11 mg/kg
[17]
  Ki: 47 nM
Rattus norvegicus [18]
  FT mean score: 0.1
Rattus norvegicus [19]
  FBP mean score: 12.5

## O=C1c2ccccc2C(=O)N1C1CCC(N2CCc3ccccc3C2)CC1 (stereo unspecified)
Rattus norvegicus [20]
  FT mean score: 4.3
Rattus norvegicus [21]
  LLR score: 0.3
Rattus norvegicus [1]
  FT mean score: 7.5
Rattus norvegicus [22]
  LLR score: 0.2
Rattus norvegicus [23]
  LLR score: 0.1
Rattus norvegicus [24]
  FBP mean score: 11.8
Rattus norvegicus [25]
  FT mean score: 0.1
Rattus norvegicus [26]
  LLR score: 2.3
Rattus norvegicus [27]
  FBP mean score: 0.3
Rattus norvegicus [2]
  FBP mean score: 11
Rattus norvegicus [28]
  FT mean score: 5.7
Rattus norvegicus [6]
  ED50: 13.5 mg/kg
Rattus norvegicus [29]
  ED50: > 32 mg/kg
Rattus norvegicus [30]
  LLR score: 2.3
Rattus norvegicus [7]
  FBP mean score: 10.3
Rattus norvegicus [31]
  LLR score: 2.5
Rattus norvegicus [8]
  FT mean score: 0.1
Rattus norvegicus [32]
  FBP mean score: 0.3
Rattus norvegicus [12]
  FBP mean score: 0.5
Rattus norvegicus [14]
  FT mean score: 0.1
Rattus norvegicus [16]
  ED50: > 32 mg/kg
[17]
  Ki: 34 nM
